Rows were chosen to be rich in hits. Some 4.8% of all compounds tested hit in one or more screens of this group.
697 NFkB inh = inhibitors of the PMA/ionomycin-induced NF-kB reporter in 697 B cells | 697 B-cell NF-kB luciferase reporter, 16 h | inhibition, % at 4 µM | hit rate 0.33% among 330,000; in the data active means inhibition above about 35%
T cruzi repl = T. cruzi replication inhibition. T. cruzi beta-gal in NIH3T3, luminescence, 90 h. inhibition, % (concentration not given with the values). hit rate 1.4% among 300,000;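 active means mean inhibition across valid replicates above about 55%, limit read from the data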;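 further: signal also drops with host cell toxicity which is not excluded here; higher percent means less beta-gal luminescence so fewer parasites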
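System: mouse NIH/3T3 fibroblasts infected with β-gal-expressing T. cruzi Tulahuen C4 / Input: NIH/3T3 cells, 5,000 per well / Buffer or medium: Low-serum DMEM with 2% FBS / Probe or stimulus: 5000 reporter trypomastigotes per well / Schedule: ≥90 h infection period, 3 h prior cell attachment / Measured by: GalScreen luminescence, 60 min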
HSF-1 act = increases HSF-1 driven luciferase reporter signal; hit rate 1.7% among 300,000; NIH3T3-HGL HSF-1 luciferase reporter, MG132, 8 h; 100% = twice DMSO control signal; activation, % at 9 µM; AID 504408;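 active means mean replicate activation of at least 50% with a set share of replicates each reaching 50%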
GPR7 antag = blocks human GPR7 receptor signaling; inhibition, % at 4.4 µM; hit rate 1.1% among 290,000; AID 1861; GPR7-expressing cells, fluorescence antagonist assay; in the data active means inhibition above about 16%, passing the limit was not always enough;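 further: cells stimulated with the agonist NPW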
Target sequence (P48145 whole entry, looked up): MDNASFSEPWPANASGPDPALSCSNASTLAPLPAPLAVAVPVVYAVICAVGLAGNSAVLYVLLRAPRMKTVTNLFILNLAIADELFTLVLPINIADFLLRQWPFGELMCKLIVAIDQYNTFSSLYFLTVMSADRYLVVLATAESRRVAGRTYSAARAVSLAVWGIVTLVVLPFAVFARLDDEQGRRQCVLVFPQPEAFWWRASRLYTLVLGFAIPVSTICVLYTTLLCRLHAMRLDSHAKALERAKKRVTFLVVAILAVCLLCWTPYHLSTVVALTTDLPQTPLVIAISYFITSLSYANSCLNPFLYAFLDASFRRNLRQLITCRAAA
HSF1 inh = HSF1 inhibition | NIH3T3-HGL HSE-luciferase, MG132-induced, luminescence 8 h; stronger effect = lower value | activity change, negative = inhibition, % at 7.5 µM (by protocol) | hit rate 0.77% among 300,000;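 active means more than half of replicate wells show activity change below -50%, luminescence cut by over half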;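 further: luciferase reports HSF-1 transcriptional activity via heat shock element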
Jurkat NFkB inh = lowers PMA/ionomycin-induced NF-kB signal in Jurkat cells. PMA/ionomycin-induced NF-kB luciferase reporter, luminescence. inhibition, % at 4 µM. hit rate 0.53% among 330,000. AID 435003; in the data active means inhibition above about 50%
Hits are given with their value.

`O=C(Cc1ccc(Cl)cc1)N1CCc2ccccc2C1` gave 697 NFkB inh inactive, T cruzi repl inactive, HSF-1 act 59, HSF1 inh inactive and Jurkat NFkB inh inactive.
Screening Cc1ccc(C2c3[nH]c4ccccc4c3C[C@H]3C(=O)N(c4ccccc4C(=O)NCCCN4CCOCC4)C(=O)N23)cc1 (stereo not given in full) returned 697 NFkB inh inactive, T cruzi repl inactive, HSF-1 act inactive, GPR7 antag inactive, HSF1 inh inactive and Jurkat NFkB inh inactive.
For Cc1ccc(SCC(=O)Nc2ccc(-c3nnc(-c4ccco4)o3)cc2)cc1 the results were 697 NFkB inh inactive, T cruzi repl inactive, HSF-1 act 77.7, GPR7 antag inactive, HSF1 inh inactive and Jurkat NFkB inh inactive.
`Cc1nn(C(C)(C)C)c(OC(=O)c2ccco2)c1Sc1ccccc1` gave 697 NFkB inh inactive, T cruzi repl inactive, HSF-1 act inactive, GPR7 antag inactive, HSF1 inh inactive and Jurkat NFkB inh inactive.
`Cc1ccc(N2C(=O)c3cccc4c([N+](=O)[O-])ccc(c34)C2=O)c2cccnc12` gave 697 NFkB inh inactive, T cruzi repl inactive, HSF-1 act inactive, GPR7 antag inactive, HSF1 inh inactive and Jurkat NFkB inh inactive.
Screening O=[N+]([O-])c1ccc(N2N=C(c3ccccc3)CC2c2ccccc2O)cc1 (stereo not given) returned 697 NFkB inh inactive, T cruzi repl 63, HSF-1 act inactive, GPR7 antag inactive, HSF1 inh inactive and Jurkat NFkB inh inactive.
Screening C/C=C1\COC(C(=O)NCc2cccc(OC)c2OC)(C(F)(F)F)C=C1C=C1CCCCC1 (stereo not given) returned 697 NFkB inh inactive, T cruzi repl inactive, HSF-1 act 69, HSF1 inh inactive and Jurkat NFkB inh inactive.
C(/C=C/c1ccccn1)=C\c1ccccc1 was read as 697 NFkB inh inactive, T cruzi repl inactive, HSF-1 act 61, HSF1 inh inactive and Jurkat NFkB inh inactive.
Oc1c(CN2CCCCC2)cc(Br)c2cccnc12 was read as 697 NFkB inh inactive, T cruzi repl 56.0, HSF-1 act inactive, GPR7 antag inactive, HSF1 inh -60.2 and Jurkat NFkB inh inactive.
Screening COc1cc(OC)cc(-c2cc3nc4c(c(N5CCN(c6ncccn6)CC5)n3n2)CCCC4)c1 returned 697 NFkB inh inactive, T cruzi repl 60.2, HSF-1 act inactive, GPR7 antag inactive, HSF1 inh inactive and Jurkat NFkB inh inactive.
Cn1ccnc1Sc1cc(NCCCO)c([N+](=O)[O-])c2nonc12 was read as 697 NFkB inh inactive, T cruzi repl inactive, HSF-1 act inactive, GPR7 antag inactive, HSF1 inh -95 and Jurkat NFkB inh inactive.
For c1ccc(CN2CCOCC2)cc1 the results were 697 NFkB inh inactive, T cruzi repl inactive, HSF-1 act inactive, GPR7 antag inactive, HSF1 inh inactive and Jurkat NFkB inh inactive.
CCOc1ccccc1C1C2=C(COC2=O)Nc2cc3c(cc21)OCO3 (stereo not given) was read as 697 NFkB inh inactive, T cruzi repl inactive, HSF-1 act inactive, GPR7 antag inactive, HSF1 inh inactive and Jurkat NFkB inh inactive.
`Cc1cc(C)c2c(N)c(-c3nc4ccccc4[nH]3)sc2n1` gave 697 NFkB inh inactive, T cruzi repl inactive, HSF-1 act 73, GPR7 antag inactive, HSF1 inh inactive and Jurkat NFkB inh inactive.
For CCOC(=O)c1c(C)[nH]c(C(=O)OCC(=O)Nc2cc(C)ccc2OC)c1C the results were 697 NFkB inh inactive, T cruzi repl inactive, HSF-1 act inactive, GPR7 antag inactive, HSF1 inh inactive and Jurkat NFkB inh inactive.
`COc1ccc(NC(=O)c2cnc(C)cn2)cc1-n1cnnn1` gave 697 NFkB inh inactive, T cruzi repl inactive, HSF-1 act inactive, GPR7 antag inactive, HSF1 inh -60 and Jurkat NFkB inh inactive.
`CCC(Sc1nc(C)cc(C)n1)C(=O)Nc1cc(C)on1` (stereo not given) gave 697 NFkB inh inactive, T cruzi repl inactive, HSF-1 act inactive, GPR7 antag inactive, HSF1 inh inactive and Jurkat NFkB inh inactive.
`COc1ccc(OCCC(=O)Nc2ccccc2)cc1` gave 697 NFkB inh inactive, T cruzi repl inactive, HSF-1 act inactive, GPR7 antag inactive, HSF1 inh inactive and Jurkat NFkB inh inactive.
For CC(C)(C)NC(=O)c1cccc(NC(=O)Cc2cccs2)c1 the results were 697 NFkB inh inactive, T cruzi repl inactive, HSF-1 act inactive, GPR7 antag inactive, HSF1 inh -78 and Jurkat NFkB inh inactive.
`Cc1ccccc1-c1cc(=O)c2c(O)cccc2o1` gave 697 NFkB inh inactive, T cruzi repl inactive, HSF-1 act 57, HSF1 inh inactive and Jurkat NFkB inh inactive.
`O=C(N/N=C\c1cn(-c2ccccc2)nc1-c1ccccc1)c1ccc2c(c1)OCO2` gave 697 NFkB inh inactive, HSF-1 act inactive, GPR7 antag inactive, HSF1 inh inactive and Jurkat NFkB inh inactive.
`COc1ccc(Sc2nc(-c3ccccn3)ncc2OC)cc1` gave 697 NFkB inh inactive, T cruzi repl 63, HSF-1 act inactive, GPR7 antag inactive, HSF1 inh inactive and Jurkat NFkB inh inactive.
For CCCCCCN1CC(=O)N2[C@@H](Cc3c([nH]c4ccccc34)C2(C)C)C1=O the results were 697 NFkB inh inactive, T cruzi repl inactive, HSF-1 act inactive, GPR7 antag inactive, HSF1 inh -51 and Jurkat NFkB inh inactive.
For COC(=O)[C@@H](NC(=O)N1CCN(C(=O)C2COc3ccccc3O2)CC1)C(C)C (stereo not given in full) the results were 697 NFkB inh inactive, T cruzi repl inactive, HSF-1 act inactive, GPR7 antag inactive, HSF1 inh inactive and Jurkat NFkB inh inactive.
COC(=O)c1ccc(N/C(C)=C/C(=O)c2ccc(C)o2)cc1 was read as 697 NFkB inh inactive, T cruzi repl inactive, HSF-1 act inactive, GPR7 antag inactive, HSF1 inh inactive and Jurkat NFkB inh inactive.
Screening O=C(CCCn1cnc([N+](=O)[O-])n1)Nc1ccc(Cl)cc1Cl returned 697 NFkB inh inactive, T cruzi repl 58, HSF-1 act inactive, GPR7 antag inactive, HSF1 inh inactive and Jurkat NFkB inh inactive.
`Cc1ccc([N+](=O)[O-])cc1NC(=O)CSc1nncc2ccccc12` gave 697 NFkB inh inactive, T cruzi repl inactive, HSF-1 act inactive, GPR7 antag inactive, HSF1 inh inactive and Jurkat NFkB inh inactive.
`Cn1nnnc1SCC(=O)Nc1ccccc1C(N)=O` gave 697 NFkB inh inactive, T cruzi repl inactive, HSF-1 act inactive, GPR7 antag inactive, HSF1 inh inactive and Jurkat NFkB inh inactive.
COc1ccc(NC(=O)COc2ccc(C)c(C)c2)cc1S(=O)(=O)N1CCCCC1 was read as 697 NFkB inh inactive, T cruzi repl inactive, HSF-1 act inactive, HSF1 inh inactive and Jurkat NFkB inh inactive.
Screening COc1ccc(S(=O)(=O)N(CC(=O)NC2CC2)Cc2ccccc2)cc1 returned 697 NFkB inh inactive, T cruzi repl inactive, HSF-1 act inactive, GPR7 antag inactive, HSF1 inh inactive and Jurkat NFkB inh inactive.
Cc1ccccc1N1CCN(C(=O)c2ccc(Oc3ccc(C(F)(F)F)cn3)cc2)CC1 was read as 697 NFkB inh inactive, T cruzi repl 58, HSF-1 act inactive, GPR7 antag inactive, HSF1 inh inactive and Jurkat NFkB inh inactive.

Source: PubChem BioAssay
